The nature of data set [1]: Solubility in water. The format is physicochemical. As to conditions: buffer.
The test system of data set [2] is Mus musculus. Nature of the data set: Toxicity in nude CD1 mouse xenografted with human A431 cells assessed as body weight loss at 37 mg/kg, ip administered qd 3 times per week for 2 weeks. The class given is organism-based, A-431. Set-up: dose 37 mg/kg, route intraperitoneal. As to conditions: in vivo, 336 h. A digest of the protocol:
(§1)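 CD1 nude mice bore s.c. A431 xenografts (5 × 10⁶ cells, right flank, 8 mice per group). Dosing started on day 3 on a qdx3/wx2w schedule, in vehicle of 10% DMSO, 9% HPBCD and 14.4% PEG1000 in water. Mice were weighed daily, and BWL% = 100 − (mean body weight day x / mean body weight day 1 × 100), with day 1 the first treatment day. The maximum BWL is reported.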

The subject of data set [3] is NCI-H460. Nature of the data set: Antiproliferative activity against human NCI-H460 cells incubated for 24 hrs drug exposure measured after 48 hrs of recovery by sulforhodamine B assay. The class given is functional, cell-based.
Data set [4] can be described thus: Chemical stability in aqueous buffer containing 5% DMSO and 5% tween 80 at pH 7.4 assessed as compound recovery in anoxic conditions after 24 hrs by UPLC analysis. The note with it: read-out: Stability. The format is physicochemical. A digest of the protocol: (§2)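 Stability at 37 °C in aqueous buffer with 5% DMSO and 5% Tween 80 at pH 1.2, 6.8 or 7.4; percent recovery by HPLC/UPLC on BEH C18 column, water+0.1% TFA/acetonitrile gradient from 40% to 95% acetonitrile over 8 min, room temperature.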

A short description of data set [5]: Chemical stability in aqueous buffer containing 5% DMSO and 5% tween 80 at pH 6.8 assessed as compound recovery in anoxic conditions after 24 hrs by UPLC analysis. The class given is physicochemical. The note with it: read-out: Stability. A digest of the protocol: as §2
Data set [6] concerns Mus musculus. The data set can be described thus: Toxicity in nude CD1 mouse xenografted with human A431 cells assessed as body weight loss at 37 mg/kg, po administered qd 3 times per week for 2 weeks. The class given is organism-based, A-431. Set-up: dose 37 mg/kg, route oral. As to conditions: in vivo, 336 h. A digest of the protocol:
as §1

The test system of data set [7] is A-431. Nature of the data set: Antitumor activity against human A431 cells xenografted in nude CD1 mouse assessed as tumor volume inhibition at 37 mg/kg, ip administered qd 3 times per week for 2 weeks relative to control. The format is functional. As to conditions: A-431, ip, 336 h, route intraperitoneal, read-out: TGI. The gist of the method: (§3)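 A431 epidermoid carcinoma cells (5 × 10⁶) from in vitro culture were injected s.c. into the right flank of CD1 nude mice on day 0, with 8 mice per group. Dosing began on day 3, at tumors of about 50 mm³, on a qdx3/wx2w schedule. Vehicle was 10% DMSO, 9% HPBCD and 14.4% PEG1000 in water. Tumor diameters were measured twice weekly by caliper, and TVI% was taken versus the vehicle group (Mann–Whitney).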

Data set [8] has as its system A-431. Nature of the data set: Antiproliferative activity against human A431 cells incubated for 24 hrs drug exposure measured after 48 hrs of recovery by sulforhodamine B assay. The format is functional, cell-based.
Data set [9] can be described thus: Chemical stability in aqueous buffer containing 5% DMSO and 5% tween 80 at pH 7.4 assessed as compound recovery in anoxic conditions after 6 hrs by UPLC analysis. The format is physicochemical. As to conditions: read-out: Stability. The gist of the method: as §2
Data set [10] has as its system A-431. Nature of the data set: Antitumor activity against human A431 cells xenografted in nude CD1 mouse assessed as tumor volume inhibition at 37 mg/kg, po administered qd 3 times per week for 2 weeks relative to control. The format is functional. The note with it: A-431, 336 h, read-out: TGI. The gist of the method:
as §3

The nature of data set [11]: Chemical stability in aqueous buffer containing 5% DMSO and 5% tween 80 at pH 1.2 assessed as compound recovery in anoxic conditions after 3 hrs by UPLC analysis. The format is physicochemical. The note with it: read-out: Stability. A digest of the protocol: as §2
A short description of data set [12]: Chemical stability in aqueous buffer containing 5% DMSO and 5% tween 80 at pH 1.2 assessed as compound recovery in anoxic conditions after 12 hrs by UPLC analysis. The note with it: pH 1.2, 12 h. The class given is physicochemical. The gist of the method:
as §2

Data set [13] has as its system A-431. Nature of the data set: Antitumor activity against human A431 cells xenografted in nude CD1 mouse assessed as tumor volume inhibition at 40 mg/kg, po administered qd 3 times per week for 2 weeks relative to control. The format is functional. The note with it: A-431, 336 h, read-out: TGI. A digest of the protocol: as §3
The test system of data set [14] is A-431. Nature of the data set: Antitumor activity against human A431 cells xenografted in nude CD1 mouse assessed as tumor volume inhibition at 40 mg/kg, ip administered qd 3 times per week for 2 weeks relative to control. The class given is functional. The note with it: A-431, ip, 336 h, route intraperitoneal, read-out: TGI. The gist of the method:
as §3

Data set [15] relates to Plasma. The data set can be described thus: Prodrug conversion in mouse plasma assessed as drug concentration at 0.5 hrs. The class given is ADME, cell-free. A digest of the protocol: (§4)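 Prodrugs already shown stable at pH 1.2, 6.8 and 7.4 were incubated in murine plasma and sampled over time up to 6 h. A parallel incubation used murine plasma pretreated with the esterase inhibitor PMSF (phenylmethyl sulfonyl fluoride).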

Data set [16] has as its system Mus musculus. Nature of the data set: Toxicity in nude CD1 mouse xenografted with human A431 cells assessed as body weight loss at 40 mg/kg, ip administered qd 3 times per week for 2 weeks. The class given is organism-based, A-431. Further details: dose 40 mg/kg, route intraperitoneal. As to conditions: in vivo, 336 h. A digest of the protocol:
as §1

The subject of data set [17] is Plasma. Nature of the data set: Prodrug conversion in mouse plasma assessed as drug concentration at 1 hr. The format is ADME, cell-free. A digest of the protocol:
as §4

In data set [18] the test system is Plasma. Nature of the data set: Prodrug conversion in mouse plasma assessed as drug concentration at 3 hrs. The class given is ADME, cell-free. The gist of the method:
as §4

Data set [19] has as its system Mus musculus. The data set can be described thus: Toxicity in nude CD1 mouse xenografted with human A431 cells assessed as body weight loss at 40 mg/kg, po administered qd 3 times per week for 2 weeks. The note with it: in vivo, 336 h. The class given is organism-based, A-431. Further details: dose 40 mg/kg, route oral. The gist of the method:
as §1

The subject of data set [20] is Plasma. Nature of the data set: Prodrug conversion in mouse plasma assessed as drug concentration at 6 hrs. The class given is ADME, cell-free. A digest of the protocol:
as §4

Data set [21] relates to Plasma. Nature of the data set: Prodrug conversion in mouse plasma assessed as drug concentration at 6 hrs in presence of esterase inhibitor PMSF. The format is ADME, cell-free. The gist of the method:
as §4

The test system of data set [22] is Mus musculus. The data set can be described thus: Toxicity in nude CD1 mouse xenografted with human A431 cells assessed as body weight loss at 25 mg/kg, po administered qd 3 times per week for 2 weeks. The class given is organism-based, A-431. Set-up: dose 25 mg/kg, route oral. The note with it: in vivo, 336 h. A digest of the protocol: (§5)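 CD1 nude mice given s.c. right-flank NCI-H460 (3 × 10⁶) or A431 (5 × 10⁶) cells from culture on day 0; eight mice per group. Dosing began day 3 at ~50 mm³ tumors; vehicle 10% DMSO, 9% HPBCD, 14.4% PEG1000 in water. Diameters taken biweekly by caliper; mice weighed daily, maximum BWL% reported; Mann–Whitney versus vehicle.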

The subject of data set [23] is A-431. Nature of the data set: Antitumor activity against human A431 cells xenografted in nude CD1 mouse assessed as tumor volume inhibition at 25 mg/kg, po administered qd 3 times per week for 2 weeks relative to control. The format is functional. As to conditions: A-431, 336 h, read-out: TGI. The gist of the method: as §5
Data set [24] can be described thus: Toxicity in iv dosed nude CD1 mouse xenografted with human A431 cells assessed as mortality administered qd 3 times per week for 2 weeks. As to conditions: in vivo. The class given is organism-based, A-431.
For data set [25], the system named is NCI-H460. Nature of the data set: Antitumor activity against human NCI-H460 cells xenografted in nude CD1 mouse assessed as tumor volume inhibition at 13 mg/kg, iv administered qd 3 times per week for 2 weeks relative to control. The note with it: NCI-H460, 336 h, read-out: TGI. The class given is functional. A digest of the protocol: as §5
Data set [26] deals with Mus musculus. The data set can be described thus: Toxicity in nude CD1 mouse xenografted with human NCI-H460 NSCLC cells assessed as body weight loss at 13 mg/kg, iv administered qd 3 times per week for 2 weeks. The format is organism-based. Further details: dose 13 mg/kg, route intravenous. As to conditions: in vivo, 336 h. The gist of the method: as §5
Data set [27] has as its system NCI-H460. Nature of the data set: Antitumor activity against human NCI-H460 cells xenografted in nude CD1 mouse assessed as tumor volume inhibition at 25 mg/kg, po administered qd 3 times per week for 2 weeks relative to control. As to conditions: NCI-H460, 336 h, read-out: TGI. The format is functional. A digest of the protocol: as §5
Data set [28] deals with Mus musculus. The data set can be described thus: Toxicity in nude CD1 mouse xenografted with human NCI-H460 NSCLC cells assessed as body weight loss at 25 mg/kg, po administered qd 3 times per week for 2 weeks. The class given is organism-based. Further details: dose 25 mg/kg, route oral. As to conditions: in vivo, 336 h. A digest of the protocol:
as §5

The nature of data set [29]: Toxicity in po dosed nude CD1 mouse xenografted with human A431 cells assessed as mortality administered qd 3 times per week for 2 weeks. The note with it: in vivo. The class given is organism-based, A-431.

A value given as a limit tells only on which side of the number the result lay.

As to `Cl.O=C(O)/C=C/c1ccc(-c2ccc(OC(=O)NCCN3CCOCC3)c(C34CC5CC(CC(C5)C3)C4)c2)cc1`, in data set [1], the solubility result is “Insoluble”. For the same molecule, the Activity in the data set with Mus musculus [2] and in the data set on Mus musculus [6] was 0% in each case. The IC50 in the data set with NCI-H460 [3] was determined as 920 nM; in the data set with A-431 [8], 1400 nM. Further, the results for the remaining at 24 h in [4] and in data set [5] were 85% and above 99%, respectively. In addition, the inhibition in vivo at 37 mg/kg was found to be 21% in the data set on A-431 [7] and 0% in the data set on A-431 [10]. Further, the remaining at 6 h in data set [9] is above 99%. Further, the remaining at 3 h in data set [11] was above 99%. In data set [12], the Stability result is “Stable”.
As for `Cl.O=C(O)/C=C/c1ccc(-c2ccc(OC(=O)N3CCC(N4CCCCC4)CC3)c(C34CC5CC(CC(C5)C3)C4)c2)cc1`, the results for the inhibition in vivo at 40 mg/kg in the data set on A-431 [13] and in the data set on A-431 [14] were 22% and 26%, respectively. The solubility result in data set [1] was “Insoluble”. Further, the IC50 with NCI-H460 [3] and with A-431 [8] was above 10000 nM throughout. The Drug metabolism in the data set on Plasma [15] worked out at 100%; with Plasma [17] it was 100%; in the data set on Plasma [18] it was 100%; in the data set with Plasma [20], 100%; in the data set with Plasma [21], 4.13%. The remaining at 24 h in data set [4] and in data set [5] was above 99% each time. Besides, the Activity with Mus musculus [16] stood at 0%; in the data set with Mus musculus [19], 4%. Further, in [11], the remaining at 3 h was above 99%. Also, in [12], the Stability result was “Stable”.
As for `O=C(O)/C=C/c1ccc(-c2ccc(O)c(C34CC5CC(CC(C5)C3)C4)c2)cc1` [ADAROTENE], in [1], the solubility entry is listed as “Insoluble”. The results for the Activity in the data set with Mus musculus [22], with Mus musculus [26] and with Mus musculus [28] were 12%, 8% and 9%, respectively. Moreover, the IC50 in the data set with NCI-H460 [3] turned out to be 200 nM; with A-431 [8] it was 120 nM. Besides, the inhibition in vivo at 25 mg/kg in the data set with A-431 [23] was found to be 36%; in the data set on NCI-H460 [27], 34%. In addition, the remaining at 24 h in data set [4] and in data set [5] was above 99% each time. The MTD at 336 h in data set [24] is 13 mg/kg; in [29] it was 25 mg/kg. In addition, the inhibition in vivo at 13 mg/kg in the data set with NCI-H460 [25] is 37%. Further, the remaining at 3 h in data set [11] is above 99%. Besides, in data set [12], the Stability result is reported as “Stable”.
